DENV2 CPE rescue: inhibitors of DENV2 cytopathic effect, primary screen, cell-based, plate reader, single concentration; DENV2-infected cells, cytopathic effect rescue; CPE inhibition, % at 9.99 µM; 350,000 compounds, 1.7% hits; AID 651640, 2012; in the data active means CPE inhibition above about 20%, passing the limit was not always enough; inconclusive means no clear call, values can overlap the other calls; tested in BHK-21 cells;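 further: 0% = median of neutral control wells and 100% = median of positive control wells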
E-sel inducer: E-selectin induction in HUVECs, primary screen, imaging, HUVEC, immunofluorescence imaging, single point. normalized: neutral wells 0, TNF-alpha wells 100. activation, % at 7.58 µM. 260,000 compounds, 0.37% hits;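 active means mean E-selectin-positive cell signal at least 10% of the positive control, reached in at least 60% of replicates, without over 20% cell loss; inconclusive means no rule given, readout overlaps actives, possibly toxicity-flagged; inactive means the rest, including those meeting only one limit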
Target sequence (P16581 whole entry, looked up): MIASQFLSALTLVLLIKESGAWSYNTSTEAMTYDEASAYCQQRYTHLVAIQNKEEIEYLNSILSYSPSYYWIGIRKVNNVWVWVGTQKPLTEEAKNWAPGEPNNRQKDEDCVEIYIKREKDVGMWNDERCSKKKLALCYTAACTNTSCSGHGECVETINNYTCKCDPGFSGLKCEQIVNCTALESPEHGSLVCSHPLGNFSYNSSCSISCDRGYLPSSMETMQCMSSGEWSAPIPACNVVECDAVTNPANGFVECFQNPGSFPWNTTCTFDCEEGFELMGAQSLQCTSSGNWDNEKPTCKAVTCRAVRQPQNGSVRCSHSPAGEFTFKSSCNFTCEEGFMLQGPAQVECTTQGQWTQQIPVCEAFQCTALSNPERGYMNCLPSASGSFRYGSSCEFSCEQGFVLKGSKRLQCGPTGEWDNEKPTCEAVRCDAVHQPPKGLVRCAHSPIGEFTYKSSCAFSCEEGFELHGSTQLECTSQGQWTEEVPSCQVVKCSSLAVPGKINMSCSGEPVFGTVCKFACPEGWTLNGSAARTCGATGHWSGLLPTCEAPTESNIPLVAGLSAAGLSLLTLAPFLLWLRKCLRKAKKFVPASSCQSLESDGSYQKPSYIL
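Test system: HUVEC; input: 3,000 HUVEC/well; measured by: immunofluorescence imaging; read-out: % PE-positive cells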
SIRT5 inh: SIRT5 desuccinylase inhibitors, primary screen, biochemical, fluorescence imaging, single point, set 5; AID 652115, 2013; 330,000 compounds, 1.1% hits; NAD-dependent protein deacylase sirtuin-5, mitochondrial (Homo sapiens), Q9NXA8; inhibition, % at 15 µM; Purified SirT5, succinyl-peptide AMC, trypsin-coupled fluorescence; in the data active means inhibition above about 15%; inconclusive means no clear call, values can overlap the other calls
The depositor's hits bear a star; ? = inconclusive; . = no result shown; ! = not confirmed by another sample. In the library only some 2.9% were active in any assay of this set; here they are far more common.

SMILES	DENV2 CPE rescue	E-sel inducer	SIRT5 inh
CCN(CC)P(=O)(Nc1ccc(Br)cc1)c1c(C)nn(CCC#N)c1NC(=O)c1ccc(Cl)cc1 (centres undefined)	-1.4	50.4*	-3.3
C[C@H]1CN([C@@H](C)CO)C(=O)c2cc(NS(=O)(=O)c3ccc(F)cc3)ccc2O[C@@H]1CN(C)C(=O)Nc1cccc2ccccc12	-2.3	-0.3	1.6
COc1ccc(NC(=O)Nc2ccc3c(c2)C(=O)N([C@@H](C)CO)C[C@H](C)[C@H](CN(C)CC2CCCCC2)OCCCC[C@@H](C)O3)cc1	7.5	-0.2	-2.7
COC(=O)c1ccc(CNC(=O)/C=C/[C@H]2O[C@@H](n3cc(C)c(=O)[nH]c3=O)C[C@@H]2O)cc1	-5.1	1.2	21.2*
C=C(C)CSc1nnc(CCNC(=O)OC(C)(C)C)o1	-1.0	.	-1.4
CCC(=O)N1CC2(C1)CN(S(C)(=O)=O)[C@H](CO)c1c2c2ccc(OC)cc2n1C	4.8	-0.1	.
COc1ccc(S(=O)(=O)Nc2ccc3c(c2)CC(=O)N([C@@H](C)CO)C[C@@H](C)[C@@H](CN(C)C(=O)NC(C)C)O3)cc1	7.0	-2.2	-4.6
CC(C)(C)c1ccc(C(=O)O/N=C(\N)Cc2cccs2)cc1	-10.2	0.0	34.5*
CC=Cc1ccc2n(c1=O)C[C@@H]1[C@@H](CO)[C@H](C(=O)NC3CCCCC3)N(CCC)[C@H]21 (mixture of isomers)	.	0.0	.
COc1cccc(-c2ccc3c(c2)[C@@H]2[C@@H](CCN2C(=O)Nc2ccccc2OC)[C@@H](CO)N3C)c1	29.0*	-0.6	-2.9
CN(C)S(=O)(=O)c1cccc(COC(=O)CCNC(=O)c2ccc([N+](=O)[O-])cc2)c1	4.9	0.6	-1.9
CCCNC(=O)N1[C@H](CNC(=O)c2cccc(F)c2)[C@@H](c2ccccc2)[C@@H]1CO	43.2*	0.0	.
CC(C)NC(=O)Nc1ccc2c(c1)C(=O)N([C@H](C)CO)C[C@@H](C)[C@H](CN(C)C(=O)Nc1ccc(C(F)(F)F)cc1)OCCCC[C@H](C)O2	?	0.0	6.4
Cc1cc(CNCc2c(C(=O)N3CCCCCCC3)nc3ccc(Cl)cn23)nn1C	1.5	.	-1.2
C[C@H](CO)N1C[C@H](C)[C@@H](CN(C)C(=O)Nc2ccccc2)Oc2ccc(NS(=O)(=O)c3ccc(Cl)cc3)cc2CC1=O	58.3*	0.0	-3.4
C[C@H]1CN([C@@H](C)CO)C(=O)c2cccc(NC(=O)c3cnccn3)c2O[C@H]1CN(C)Cc1ccc(Cl)c(Cl)c1	22.7*	7.9	-2.0
Cc1ccc(Cl)cc1NC(=O)Cn1c(C)csc1=O	-7.0	9.1	0.0
CC1CCN(C(=O)CSc2nnc(Cc3ccccc3)o2)CC1	4.9	4.9	-2.0
CC(=O)N1[C@H](CNC(=O)C2CC2)[C@H](c2ccc(-c3cccc(F)c3)cc2)[C@@H]1CO	28.4*	0.0	-3.3
C[C@H]1CN([C@@H](C)CO)C(=O)c2cc(NS(C)(=O)=O)ccc2O[C@@H]1CN(C)C(=O)Nc1ccccc1	0.6	-15.3	-2.0
O=C(NCC1CC1)c1cc2c(c(-c3cccc(-c4ccccc4F)c3)n1)[C@@H](CCO)N(C(=O)CC1CC1)C2	1.9	0.1	15.3*
COc1ccc(C(c2sc3ncnn3c2O)N2CC(C)OC(C)C2)cc1OC (centres undefined)	74.6*	.	-0.3
CCOc1ccccc1NC(=O)c1cccc(NC(=O)C(C)C)c1	1.8	-0.1	-3.0
CC(C)Cc1nnc(NC(=O)Cc2cccs2)s1	-2.9	.	4.8
COC1=CC(=O)OC(c2cccc([N+](=O)[O-])c2)C1 (centres undefined)	41.2*	-0.2	0.9
SMILES	DENV2 CPE rescue	E-sel inducer	SIRT5 inh
C[C@@H]1CN([C@@H](C)CO)C(=O)Cc2cc(NS(=O)(=O)c3ccc(Cl)cc3)ccc2O[C@H]1CN(C)C(=O)Nc1ccccc1	5.8	1.7	11.8
Cc1ccc(S(=O)(=O)Nc2cccc3c2O[C@@H](CN(C)Cc2ccc4c(c2)OCO4)[C@@H](C)CN([C@@H](C)CO)C3=O)cc1	1.1	-0.1	-4.3
COc1ccc(NC(=O)COC(=O)c2c(C)noc2C)cc1Cl	38.8*	0.0	.
CCCOc1ccc(C(O)C(CN2CCOCC2)c2ccccc2)cc1 (centres undefined)	.	.	-7.4
O=C(NCCNC(=O)c1ccc(F)cc1)c1ccc(F)cc1	-2.0	0.5	-3.5
C[C@H](CO)N1C[C@H](C)[C@@H](CN(C)C(=O)Nc2ccccc2)Oc2c(NS(=O)(=O)c3ccccc3)cccc2C1=O	25.5*!	0.5	1.4
Cc1ccc(-c2nc(NC(=O)c3cc(C(C)(C)C)nn3C)sc2C)cc1Cl	54.5*	7.9	-1.9
Cc1ccc2nc(C)cc(N/N=C/c3cccc(O)c3)c2c1	2.3	.	7.6
Fc1cccc(F)c1-c1nc(-c2ccncc2)no1	-4.4	3.0	20.1*
CN=C(Nc1ccc(C(=O)OC)s1)c1ccccc1	.	.	31.6*
O=C(Nc1ccc(F)cc1)N1CC(=O)N2[C@@H](CO)[C@H](c3ccc(C#Cc4ccc(F)cc4)cc3)[C@@H]2C1	4.8	0.3	7.5
N#C/C(=C\c1ccc([N+](=O)[O-])o1)c1nc2ccccc2[nH]1	0.7	.	-2.1
CC(C)(C)C(=O)Nc1cc(NC(=O)C(C)(C)C)cc(C(=O)NNC(=O)c2ccncc2)c1	12.9	.	-0.8
C[C@H](CO)N1C[C@H](C)[C@H](CN(C)C(=O)c2cc(Cl)cc(Cl)c2)OCc2ccccc2-c2ccccc2C1=O	-6.2	-0.1	14.1
C[C@@H]1CN([C@@H](C)CO)C(=O)c2cc(NC(=O)Nc3ccc4c(c3)OCO4)ccc2O[C@@H](C)CCCCO[C@H]1CN(C)C(=O)C1CCCCC1	77.0*	0.0	3.7
O=C1OC(N2C(=O)CC[C@H]2C(=O)NCC2CCCO2)c2ccccc21 (some centres undefined)	27.8*	.	.
COC(=O)c1cc2c(c3c4cc(OC)ccc4n(S(=O)(=O)c4ccc(OC)cc4)c13)C(=O)N(C)C2	-6.0	-0.2	.
C[C@H](CO)N1C[C@H](C)[C@H](CN(C)S(=O)(=O)c2ccc(Cl)cc2)Oc2ccc(NC(=O)Nc3ccc(F)cc3)cc2C1=O	10.1	-0.1	15.2*
COc1ccc2c3c(n(C)c2c1)[C@H](CO)N(CC1CCCC1)CC31CN(C(=O)Nc2ccccc2)C1	5.4	0.2	3.0
Cc1ccc(NC(=O)CSc2nnc(NC(=O)c3ccco3)s2)cc1	0.4	0.2	-3.2
COc1ccc(S(=O)(=O)N2CCCC2)c2ccccc12	-8.5	-0.2	-1.6
Cc1ccc(C)c(Nc2nc3nonc3nc2N2CCOCC2)c1	-8.5	.	-1.9
CCC(=O)N1CCCCN2[C@H](CO)[C@@H](c3ccc(-c4ccc(F)cc4)cc3)[C@H]2C1	31.1*	0.1	3.3
COc1ccc2nc(N3C(=O)C(O)=C(C(=O)c4ccco4)C3c3ccc(C)o3)sc2c1 (centres undefined)	-2.2	3.5	5.4
Cc1csc(NC(=O)c2ccco2)c1C(=O)c1ccccc1	-1.5	-0.1	-2.4
SMILES	DENV2 CPE rescue	E-sel inducer	SIRT5 inh
Clc1ccc2nc(C3CCCCC3)c(CC3CCCCC3)n2c1	38.2*	.	-1.7
CSCCC(C(=O)NC(C)(C)C)n1c(-c2cccc(NC(C)=O)c2)nc2ccccc21 (centres undefined)	5.6	-0.2	.
CC=Cc1ccc2n(c1=O)C[C@@H]1[C@@H](CO)[C@H](C(=O)NCC)N(Cc3cocn3)[C@H]21 (mixture of isomers)	0.2	1.2	-6.5
Cc1noc(C)c1S(=O)(=O)Nc1ccc2c(c1)C(=O)N([C@@H](C)CO)C[C@@H](C)[C@H](CN(C)C(=O)CCCN(C)C)OCCCC[C@H](C)O2	.	-0.1	.
C[C@H](CO)N1C[C@H](C)[C@H](CN(C)C(=O)C2CCOCC2)Oc2ncc(-c3cccc(F)c3)cc2C1=O	-7.9	0.1	-4.6
Cc1noc(C)c1NC(=O)N(C)C[C@@H]1OCc2cnnn2CCCC(=O)N([C@H](C)CO)C[C@@H]1C	2.9	0.3	-4.6
CCC(=O)N1[C@H](CNC(C)=O)[C@@H](c2ccc(-c3cccc(F)c3)cc2)[C@@H]1CO	-1.8	-0.1	-0.2
